Test results: PMC6087492 (Bioorganic & medicinal chemistry, 2018)

Legend:
OXR1 = target: T1, OXR1 (Homo sapiens, UniProt Q8N573); experiment: OXR1 degradation assay using western blot; type: cell-based; conditions: 5 µM, 24 h, WI-38 IR-SCs and NCs
T1 sequence (Q8N573 1-874): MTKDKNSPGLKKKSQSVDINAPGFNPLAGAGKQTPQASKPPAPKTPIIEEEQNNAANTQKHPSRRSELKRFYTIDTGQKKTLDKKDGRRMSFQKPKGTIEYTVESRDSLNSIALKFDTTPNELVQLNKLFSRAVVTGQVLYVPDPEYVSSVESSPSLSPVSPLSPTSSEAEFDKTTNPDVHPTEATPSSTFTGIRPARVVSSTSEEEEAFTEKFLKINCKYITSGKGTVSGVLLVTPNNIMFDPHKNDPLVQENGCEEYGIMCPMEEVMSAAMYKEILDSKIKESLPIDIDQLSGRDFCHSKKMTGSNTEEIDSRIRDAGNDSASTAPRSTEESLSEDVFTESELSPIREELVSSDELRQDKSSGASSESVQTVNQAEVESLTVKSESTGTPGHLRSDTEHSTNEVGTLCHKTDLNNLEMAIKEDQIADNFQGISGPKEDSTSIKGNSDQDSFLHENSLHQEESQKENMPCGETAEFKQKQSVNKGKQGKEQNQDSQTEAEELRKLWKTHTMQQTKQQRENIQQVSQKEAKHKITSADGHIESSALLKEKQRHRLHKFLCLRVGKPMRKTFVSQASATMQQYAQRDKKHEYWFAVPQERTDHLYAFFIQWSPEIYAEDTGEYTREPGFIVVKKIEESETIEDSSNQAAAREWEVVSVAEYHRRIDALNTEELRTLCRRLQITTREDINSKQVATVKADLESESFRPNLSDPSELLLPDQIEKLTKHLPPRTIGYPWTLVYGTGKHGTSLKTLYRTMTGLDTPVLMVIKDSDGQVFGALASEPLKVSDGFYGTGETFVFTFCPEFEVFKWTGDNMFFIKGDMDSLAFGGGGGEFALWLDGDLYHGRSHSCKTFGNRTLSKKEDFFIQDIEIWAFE
Procedure, shortened: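 Low-passage (<25) WI-38 cells, plus senescent cells made by 15 Gy ¹³⁷Cs γ-irradiation (1.080 Gy/min). Both cultured at 37 °C, 5% CO2, then given 5 µM test compound or vehicle for 24 h. Lysed in RIPA with EDTA/EGTA and transferred to PVDF. Blocked with 5% nonfat milk/TBST. Probed overnight at 4 °C for OXR1 and β-actin, HRP secondaries, ECL/autoradiography. Quantified as mean ± SEM, n = 3.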

mice = conditions: cited from earlier work
[1] = system: ROS production in WI-38 IR-SCs; experiment: ROS assay with dihydrorhodamine 123, flow cytometry; type: cell-based, Human; conditions: […] treatment, DHR 123 30 min
WI-38 IR-SCs = experiment: Apoptosis assay, Annexin V / propidium iodide flow cytometry; type: cell-based, Human; conditions: QVD 10 µM with 49 1 µM, 48 h and 72 h

SMILES | OXR1 levels (western blot) (OXR1) | also measured
C=C1CCCN(C(=O)/C=C/c2cc(OC)c(OC)c(OC)c2)C1=O [Compound 47, (E)-3-Methylene-1-(3-(3,4,5-trimethoxyphenyl)acryloyl)piperidin-2-one] | selectively reduced the levels of OXR1 in SCs | 
C=C1CCN(C(=O)/C=C/c2cc(OC)c(OC)c(OC)c2)C1=O [Compound 48, (E)-3-Methylene-1-(3-(3,4,5-trimethoxyphenyl)acryloyl)pyrrolidin-2-one] | selectively reduced the levels of OXR1 in SCs | 
C=C1CCCCN(C(=O)/C=C/c2cc(OC)c(OC)c(OC)c2)C1=O [Compound 49, (E)-3-Methylene-1-(3-(3,4,5-trimethoxyphenyl)acryloyl)azepan-2-one] | selectively reduced the levels of OXR1 in SCs | 
COc1cc(/C=C/C(=O)N2CCC=CC2=O)cc(OC)c1OC [PL, piperlongumine] | abrogated the upregulation of OXR1 | maximum tolerated oral dose (mice; mice, oral): > 1000 mg/kg; effective therapeutic dose for cancer (mice; oral dosing): ≥ 2.4 mg/kg; ROS levels (DHR 123 fluorescence) [1]: moderate increase of the ROS levels
CC(C)[C@H](NC(=O)c1ccc2ccccc2n1)C(=O)N[C@@H](CC(=O)O)C(=O)COc1c(F)cccc1F [QVD] |  | effect of pan-caspase inhibitor on 49-induced apoptosis and death (WI-38 IR-SCs): significantly reduced apoptosis and partially rescued SCs from 49-induced death
